# SIRT5 inh = SIRT5 desuccinylase inhibitors, primary screen, biochemical, fluorescence imaging, single point, set 5; Purified SirT5, succinyl-peptide AMC, trypsin-coupled fluorescence; inhibition, % at 15 µM; hit rate 1.1% among 330,000; AID 652115, 2013; in the data active = inhibition above about 15%; inconclusive = no clear call, values can overlap the other calls
# E-sel inducer = E-selectin induction in HUVECs, primary screen, imaging, HUVEC, immunofluorescence imaging, single point. hit rate 0.37% among 260,000. activation, % at 7.58 µM. normalized: neutral wells 0, TNF-alpha wells 100;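 active = mean E-selectin-positive cell signal at least 10% of the positive control, reached in at least 60% of replicates, without over 20% cell loss; inconclusive = no rule given, readout overlaps actives, possibly toxicity-flagged; inactive = the rest, including those meeting only one limit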
# Target sequence (P16581 whole entry, looked up): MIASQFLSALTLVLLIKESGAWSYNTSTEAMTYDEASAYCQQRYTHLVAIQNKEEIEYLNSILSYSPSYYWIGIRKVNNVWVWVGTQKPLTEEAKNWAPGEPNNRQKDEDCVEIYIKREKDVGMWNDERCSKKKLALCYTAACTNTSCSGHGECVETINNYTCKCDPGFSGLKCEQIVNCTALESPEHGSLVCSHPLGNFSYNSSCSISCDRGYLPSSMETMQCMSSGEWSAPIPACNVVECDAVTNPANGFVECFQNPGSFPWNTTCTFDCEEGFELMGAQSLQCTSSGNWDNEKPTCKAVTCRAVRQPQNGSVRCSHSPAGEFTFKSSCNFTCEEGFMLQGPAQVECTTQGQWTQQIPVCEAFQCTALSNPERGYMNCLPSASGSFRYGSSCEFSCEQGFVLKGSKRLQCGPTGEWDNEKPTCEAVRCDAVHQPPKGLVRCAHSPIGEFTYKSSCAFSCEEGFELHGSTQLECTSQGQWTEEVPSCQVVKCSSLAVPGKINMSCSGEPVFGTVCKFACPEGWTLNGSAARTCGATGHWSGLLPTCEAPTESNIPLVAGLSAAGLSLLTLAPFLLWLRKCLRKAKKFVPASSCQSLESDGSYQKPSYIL
#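 System: HUVEC / Compound: single concentration / Signal: immunofluorescence imaging / Read-out: percent E-selectin-positive cells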
# DENV2 CPE = inhibitors of DENV2 cytopathic effect, primary screen, cell-based, plate reader, single concentration. hit rate 1.7% among 350,000. AID 651640, 2012. CPE inhibition, % at 9.99 µM. DENV2-infected cells, cytopathic effect rescue; in the data active = CPE inhibition above about 20%, passing the limit was not always enough; inconclusive = no clear call, values can overlap the other calls; tested in BHK-21 cells;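 also: 0% = median of neutral control wells and 100% = median of positive control wells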
# * = called active by the depositor; ? = inconclusive; nt = no result given. Most compounds without a hit are left out; they make up all but 2.9% or so of the library.
SMILES,SIRT5 inh,E-sel inducer,DENV2 CPE
O=C(CCC(=O)N1CCSc2ccccc21)Nc1ccc(F)cc1,-3.7,nt,-0.5
O=[N+]([O-])c1cccc2c(S(=O)(=O)N3CCOCC3)cccc12,-0.1,0.1,14.9
O=S1(=O)CC(N2CCC(c3ccccc3)CC2)CN1Cc1ccccc1 (configuration not stated),37.2*,0.3,9.2
COCCC(=O)N1CCC(Oc2ccc(C(=O)N(C)C(C)c3ccon3)cc2)CC1 (configuration not stated),-6.6,nt,-0.3
OC[C@@H]1[C@H](c2ccccc2)C2(CN(CC3CC3)C2)N1Cc1nccs1,-2.5,0.1,-4.5
CCCNC(=O)C[C@H]1CC[C@H]2[C@H](COc3ccc(NC(=O)c4cccc(OC)c4)cc3C(=O)N2C)O1,-2.4,-0.1,10.9
COc1ccc(-c2cc(C(=O)N/N=C/c3cccnc3)c3ccccc3n2)cc1,-0.1,-0.1,-0.4
C[C@H](CO)N1C[C@H](C)[C@@H](CN(C)Cc2ccncc2)OCCCC[C@H](C)Oc2ccc(NC(=O)Nc3ccc4c(c3)OCO4)cc2C1=O,15.7*,-0.1,-5.5
COc1cccc(-c2n[nH]nc2C2=CC(=O)C[C@H](c3ccc(F)cc3)C2)c1,3.7,-0.1,-4.1
CCCCOC(=O)c1ccc(O)cc1,-5.7,-0.2,-9.0
COCC(=O)Nc1ccc2c(c1)C(=O)N(C)C[C@@H](OC)[C@@H](C)CN(C(=O)CC1CC1)[C@@H](C)CO2,4.0,-0.1,-4.5
O=C(NCCn1cc(SCc2ccccc2)c2ccccc21)c1ccccc1F,-10.1,-0.5,4.3
CCOc1cc(C(=O)OCc2cccc(OC)c2OC)ccc1OCC(=O)N1CCOCC1,15.8*,nt,-3.1
Cc1ccc(OCc2nnc(SCc3cc(=O)[nH]c4ccccc34)n2-c2ccccc2)cc1,1.6,-0.4,60.3*
C[C@@H]1CN([C@H](C)CO)C(=O)Cc2cc(NS(C)(=O)=O)ccc2O[C@@H]1CN(C)CC1CC1,16.5*,-0.2,-4.0
CCOc1cc(CNS(=O)(=O)c2cn(C)cn2)cc(OCC)c1OCC,-2.9,-0.2,3.6
CO[C@@H]1CN(C)C(=O)c2cc(NC(C)=O)ccc2OC[C@H](C)N(Cc2nccs2)C[C@H]1C,-5.8,0.0,-3.9
Cc1cccc(NC(=S)Nc2ccccn2)c1,19.8*,nt,0.1
CCC(=O)Nc1sc(Cc2ccc3c(c2)OCO3)c(C)c1C(N)=O,-4.0,3.4,6.0
Cc1ccc(S(=O)(=O)N(C)C[C@H]2OCCCC[C@H](C)Oc3ccc(NS(=O)(=O)c4ccccc4)cc3C(=O)N([C@H](C)CO)C[C@@H]2C)cc1,3.5,0.5,0.4
COc1cc(/C=C/C(=O)OCC(=O)Nc2ccc(Cl)cn2)ccc1O,-3.3,46.5*,-6.3
CC(=O)NC[C@@H]1[C@H](c2ccc(-c3cccc(F)c3)cc2)[C@H](CO)N1C(C)=O,-2.2,-0.5,24.6*
CN1CCN(CCCOc2ccc(-c3ccccc3)cc2)CC1,-2.7,nt,-8.6
CNC(=O)c1c(NC(=O)c2ccc(S(=O)(=O)N(C)c3ccccc3)cc2)sc2c1CCN(C(C)C)C2,-1.2,-0.1,96.1*
Cc1ccc(NCC(O)Cn2cnc3c2c(=O)n(C)c(=O)n3C)cc1 (configuration not stated),-1.8,nt,0.0
SMILES,SIRT5 inh,E-sel inducer,DENV2 CPE
C[C@H](CO)N1C[C@H](C)[C@@H](CN(C)S(=O)(=O)c2cccs2)Oc2c(NS(=O)(=O)c3ccc(F)cc3)cccc2C1=O,-1.8,-3.5,-6.3
CC(C)NC(=O)Nc1ccc2c(c1)C(=O)N([C@H](C)CO)C[C@H](C)[C@H](CN(C)Cc1ccc(-c3ccccc3)cc1)O2,30.9*,-0.2,5.6
CCCNC(=O)N1[C@H](CO)[C@H](c2ccccc2)[C@@H]1CNC(=O)c1ccccc1,-0.1,-0.3,33.3*
Cc1[nH]c2ccccc2c1/C=N/NC(=O)c1cc(-c2ccccc2)n[nH]1,-0.6,16.6,?
CO[C@@H]1CN(C)C(=O)c2ccc(NC(C)=O)cc2OC[C@H](C)N(Cc2nccs2)C[C@H]1C,-2.6,-0.1,15.5
O=C(NCC[C@H]1CC[C@H](NC(=O)c2cnccn2)[C@@H](CO)O1)Nc1ccc(F)cc1,-0.7,0.3,22.1*
CNc1ccc(Br)cc1C(O)c1ccccc1 (configuration not stated),37.5*,-0.1,-1.6
COCC(=O)N1C[C@@H](C)[C@@H](OC)CN(C)C(=O)c2cc(NC(=O)c3cc(C)on3)ccc2OC[C@H]1C,19.2*,0.0,6.0
O=[N+]([O-])c1ccc(-c2nnc3n2CCCCC3)cc1,0.2,0.0,-6.1
O=C(/C=C/c1cccs1)N1CCCC1,-0.7,0.0,2.0
C[C@@H]1CN([C@@H](C)CO)S(=O)(=O)c2ccc(-c3cccc(C#N)c3)cc2O[C@@H]1CN(C)CC1CC1,2.3,0.2,-1.3
Cc1noc(C)c1NC(=O)Nc1ccc2c(c1)C(=O)N([C@H](C)CO)C[C@H](C)[C@@H](CN(C)Cc1ccc(Cl)c(Cl)c1)OCCCC[C@@H](C)O2,2.9,-0.3,-16.8
C[C@@H]1CCCCO[C@H](CN(C)C(=O)Nc2ccccc2)[C@@H](C)CN([C@H](C)CO)C(=O)c2cc(NC(=O)Nc3ccc(C(F)(F)F)cc3)ccc2O1,1.4,0.0,8.6
O=C(CC(F)(F)F)N1C[C@@H]2[C@H](c3ccccc31)[C@@H](CO)N2C(=O)c1cccnc1,-0.1,0.0,22.7*
O=C(NCc1cccnc1)C(=O)NCC(c1ccco1)N1CCN(c2ccccc2)CC1 (configuration not stated),-1.0,nt,21.0*
CCN(C(=O)CSc1nc2scc(-c3ccccc3)c2c(=O)n1N)C1CCS(=O)(=O)C1 (configuration not stated),19.8*,-0.3,6.0
COc1ccc(S(=O)(=O)Nc2ccc3c(c2)C(=O)N([C@@H](C)CO)C[C@@H](C)[C@@H](CN(C)S(=O)(=O)c2cn(C)cn2)OCCCC[C@H](C)O3)cc1,0.1,-0.6,15.6
C[C@@H]1CN([C@@H](C)CO)C(=O)Cc2cc(NS(=O)(=O)c3ccccc3)ccc2O[C@H]1CN(C)C(=O)Nc1ccccc1,0.3,0.3,-11.3
COCCNC(=O)c1cc2c(c(-c3cccc(-c4cccc(F)c4)c3)n1)[C@H](CCO)N(S(=O)C(C)(C)C)C2 (some centres not stated),36.2*,0.3,?
O=C(NCC(=O)N1CCN(c2ccccc2O)CC1)c1ccc(Br)o1,1.1,-2.2,0.0
Cc1c(C(=O)N2CCN(S(=O)(=O)c3cc(F)ccc3F)CC2)oc2ccccc12,-2.9,343.4*,-8.3
COc1cc(C(=O)Nc2nc3ccccc3[nH]2)ccc1OC(F)F,-1.9,3.6,2.7
COc1ccc(OCCn2c(=O)sc3ccccc32)cc1,-2.2,nt,2.1
CCOC(=O)N1CCN(C(=O)C2CCCN(S(C)(=O)=O)C2)CC1 (configuration not stated),-0.2,nt,3.4
C[C@@H]1CCCCO[C@@H](CN(C)C(=O)Nc2ccc(C(F)(F)F)cc2)[C@H](C)CN([C@H](C)CO)C(=O)c2cc(NS(=O)(=O)c3ccc(Cl)cc3)ccc2O1,-3.1,2.6,-0.2
Cc1ccc(C2=NC3(CCCCC3)NC2=S)cc1,-0.1,nt,22.3*
C[C@@H]1CCCCO[C@@H](CN(C)S(=O)(=O)c2ccc(Cl)cc2)[C@@H](C)CN([C@H](C)CO)C(=O)c2cc(NS(=O)(=O)c3ccc(Cl)cc3)ccc2O1,nt,0.1,-6.7
COCc1cc(N2CCN(C(=O)OC(C)(C)C)C[C@H]2C)ccc1N1C[C@@H](C)O[C@@H](C)C1,1.7,0.3,9.4
